{
  "source": "paper PMC2903848",
  "about": "(The FEBS journal, 2010)",
  "key": {"[1]": {"target": "T1, recombinant human GST-PRMT4 (Homo sapiens, UniProt Q86X55)", "T1 sequence (Q86X55 1-608)": "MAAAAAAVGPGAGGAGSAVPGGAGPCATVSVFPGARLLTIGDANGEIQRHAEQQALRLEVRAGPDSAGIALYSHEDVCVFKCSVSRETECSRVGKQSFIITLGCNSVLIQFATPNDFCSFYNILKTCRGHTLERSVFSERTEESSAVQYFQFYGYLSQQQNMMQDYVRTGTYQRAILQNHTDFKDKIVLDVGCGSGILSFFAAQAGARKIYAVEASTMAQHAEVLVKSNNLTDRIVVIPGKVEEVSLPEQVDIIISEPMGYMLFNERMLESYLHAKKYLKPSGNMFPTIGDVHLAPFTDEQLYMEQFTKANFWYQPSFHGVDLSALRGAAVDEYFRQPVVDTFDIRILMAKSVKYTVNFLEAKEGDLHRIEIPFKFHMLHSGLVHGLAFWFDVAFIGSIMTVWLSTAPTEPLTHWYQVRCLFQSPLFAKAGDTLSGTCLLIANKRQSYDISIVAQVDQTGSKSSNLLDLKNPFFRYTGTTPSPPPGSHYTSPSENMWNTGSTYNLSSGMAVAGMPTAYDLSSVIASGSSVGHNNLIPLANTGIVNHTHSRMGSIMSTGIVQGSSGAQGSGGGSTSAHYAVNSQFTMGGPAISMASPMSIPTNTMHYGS", "assay": "In vitro methylation of histone 3 by recombinant GST-PRMT4", "type": "biochemical", "settings": "read-out: PRMT4 IC50; recombinant human GST-PRMT4, histone 3 as substrate", "summary_of_the_method": "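Recombinant human GST-PRMT4 methylated recombinant histone 3 in the presence of [3H]SAM and increasing concentrations of test compound. Methylation was quantified by densitometry, and IC50 was calculated by linear regression. Representative of at least three independent experiments.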"}, "[2]": {"target": "PRMT6 (Homo sapiens, UniProt Q96LA8)", "sequence (Q96LA8 whole entry, species assumed)": "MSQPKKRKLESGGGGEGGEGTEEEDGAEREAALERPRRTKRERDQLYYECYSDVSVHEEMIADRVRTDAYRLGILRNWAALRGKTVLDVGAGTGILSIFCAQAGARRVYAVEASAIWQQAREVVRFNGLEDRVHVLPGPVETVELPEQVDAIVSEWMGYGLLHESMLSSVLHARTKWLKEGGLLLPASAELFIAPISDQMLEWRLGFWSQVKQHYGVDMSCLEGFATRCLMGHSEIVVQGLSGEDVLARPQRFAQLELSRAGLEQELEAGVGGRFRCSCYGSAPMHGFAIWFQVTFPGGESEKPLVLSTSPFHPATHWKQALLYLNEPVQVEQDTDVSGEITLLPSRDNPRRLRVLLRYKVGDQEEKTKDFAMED", "assay": "In vitro methylation of GST-GAR by recombinant GST-PRMT6", "type": "biochemical", "settings": "30μM compound, GST-GAR substrate", "summary_of_the_method": "(§1)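 Recombinant GST-PRMT6 or GST-PRMT8 was concentrated on a micron 10 filter and reacted with GST-GAR substrate and [3H]SAM plus 30μM test compound. Reactions were quantified by densitometry. Representative of at least three independent experiments.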"}, "[3]": {"target": "PRMT8 (Homo sapiens, UniProt Q9NR22)", "sequence (Q9NR22 whole entry, species assumed)": "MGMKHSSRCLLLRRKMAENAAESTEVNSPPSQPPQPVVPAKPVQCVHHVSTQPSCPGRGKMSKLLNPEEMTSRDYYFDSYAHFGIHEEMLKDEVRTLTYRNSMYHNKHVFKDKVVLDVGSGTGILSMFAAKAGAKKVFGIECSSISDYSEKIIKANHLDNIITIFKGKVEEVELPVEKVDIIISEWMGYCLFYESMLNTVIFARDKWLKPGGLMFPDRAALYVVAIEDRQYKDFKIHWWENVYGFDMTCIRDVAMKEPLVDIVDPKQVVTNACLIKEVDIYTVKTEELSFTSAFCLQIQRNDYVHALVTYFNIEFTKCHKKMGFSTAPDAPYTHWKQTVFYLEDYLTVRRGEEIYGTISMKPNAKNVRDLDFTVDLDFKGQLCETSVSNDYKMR", "assay": "In vitro methylation of GST-GAR by recombinant GST-PRMT8", "type": "biochemical", "settings": "30μM compound, GST-GAR substrate", "summary_of_the_method": "as §1"}, "[4]": {"target": "PRMT5 (Homo sapiens, UniProt O14744)", "sequence (O14744 whole entry)": "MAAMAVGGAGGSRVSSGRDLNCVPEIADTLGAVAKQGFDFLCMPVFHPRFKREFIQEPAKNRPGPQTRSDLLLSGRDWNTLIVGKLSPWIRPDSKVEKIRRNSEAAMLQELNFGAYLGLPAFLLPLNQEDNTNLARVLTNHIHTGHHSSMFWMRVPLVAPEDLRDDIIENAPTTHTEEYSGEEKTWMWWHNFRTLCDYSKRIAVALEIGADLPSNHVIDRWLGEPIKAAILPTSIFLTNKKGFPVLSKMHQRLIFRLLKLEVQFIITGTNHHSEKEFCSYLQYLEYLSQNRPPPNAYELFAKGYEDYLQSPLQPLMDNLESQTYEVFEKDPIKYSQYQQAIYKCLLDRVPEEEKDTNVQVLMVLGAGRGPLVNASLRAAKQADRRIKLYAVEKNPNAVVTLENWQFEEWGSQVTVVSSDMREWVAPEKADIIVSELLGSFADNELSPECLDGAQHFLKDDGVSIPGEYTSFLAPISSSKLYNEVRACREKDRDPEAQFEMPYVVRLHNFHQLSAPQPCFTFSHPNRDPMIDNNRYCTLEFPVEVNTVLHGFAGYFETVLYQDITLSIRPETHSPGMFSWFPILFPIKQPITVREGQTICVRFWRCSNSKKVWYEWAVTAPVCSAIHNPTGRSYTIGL", "sequence (Q9BQA1 whole entry partner)": "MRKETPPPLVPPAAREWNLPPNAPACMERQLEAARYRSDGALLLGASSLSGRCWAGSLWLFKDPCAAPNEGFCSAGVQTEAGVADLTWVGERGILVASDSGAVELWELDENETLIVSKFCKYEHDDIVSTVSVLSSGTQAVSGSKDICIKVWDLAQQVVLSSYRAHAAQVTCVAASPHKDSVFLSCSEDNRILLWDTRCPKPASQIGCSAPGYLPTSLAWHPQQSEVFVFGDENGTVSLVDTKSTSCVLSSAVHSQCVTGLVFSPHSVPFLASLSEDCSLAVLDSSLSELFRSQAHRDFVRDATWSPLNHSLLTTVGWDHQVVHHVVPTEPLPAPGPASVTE", "type": "biochemical", "settings": "PRMT5 immunoprecipitated from 293T cells, MBP as substrate", "summary_of_the_method": "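PRMT5, or an isotype-control IP, was immunoprecipitated from 293 cell extracts and used in in vitro methylation reactions with MBP substrate at the indicated test compound concentrations. Reaction inputs were checked by immunoblotting with PRMT5 antisera. Representative of at least three independent experiments.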"}, "[5]": {"system": "PRMT1", "assay": "HA-PRMT1/FLAG-PRMT1 coimmunoprecipitation", "settings": "100μM during coimmunoprecipitation", "summary_of_the_method": "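HA-PRMT1 and FLAG-PRMT1 were expressed in separately transfected 293T cells. Equal volumes of the two lysates were mixed and incubated with DMSO or test compound (100μM) during the anti-HA agarose immunoprecipitation. Blots were probed with anti-FLAG. As a specificity control, IPs from vector-only cells were incubated with FLAG-NIP45 lysates.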"}, "[6]": {"system": "Th1 cells", "assay": "Th1 cell IFNγ production by ELISA", "type": "cell-based, mice", "settings": "100μM", "summary_of_the_method": "(§2)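 Balb/c T helper cells isolated by magnetic beads, cultured in RPMI with plate-bound anti-CD3 1μg/mL, anti-CD28 2μg/mL and IL-2. Th1 skewed with rIL-12 5ng/mL and anti-IL-4 10 μg/mL (IFNγ line); Th2 with rIL-4 10 ng/mL and anti-IFNγ 10 μg/mL (IL-4 line). Day-7 cells at 1 × 10^6 cells/mL restimulated with plate-bound anti-CD3 (1μg/mL) for 24 h with compound or DMSO. Supernatant cytokine measured by ELISA; at least three experiments.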"}, "[7]": {"system": "Th2 cells", "assay": "Th2 cell IL-4 production by ELISA", "type": "cell-based, mice", "settings": "100μM", "summary_of_the_method": "as §2"}, "[8]": {"system": "IL-4 promoter (−760 to +68) in Jurkat cells", "assay": "IL-4 promoter luciferase reporter in Jurkat cells", "type": "cell-based, human", "settings": "18hrs pretreatment then 6hr PMA/Ionomycin, 100μM (Adox 20μM)", "summary_of_the_method": "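Jurkat cells in RPMI, electroporated (280V, 975μF) with IL-4 promoter luciferase reporter (3μg) plus thymidine kinase-driven Renilla luciferase (10ng) as internal control. Compounds in DMSO, vehicle control DMSO; 18 h pretreatment, then 6 h stimulation with 50 ng/mL PMA plus ionomycin. Dual luciferase read-out, firefly normalised to Renilla. At least three independent experiments.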"}, "[9]": {"system": "PRMT1/NIP45 interaction", "assay": "HA-PRMT1/FLAG-NIP45 coimmunoprecipitation in 293T cells", "type": "cell-based", "settings": "293T cells transfected with HA-PRMT1 and FLAG-NIP45; 100μM (Adox 20μM)", "summary_of_the_method": "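293T cells were co-transfected (Fugene HD) with HA-PRMT1 and FLAG-NIP45 vectors, then treated with DMSO, test compound (100μM) or Adox (20μM). Lysates in 100 mM NaCl, 50 mM TRIS pH 7.5, 0.1% TX-100 buffer were immunoprecipitated with anti-HA agarose and blotted for FLAG, then reprobed for HA. FLAG/HA association was quantified versus DMSO; three experiments.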"}, "[10]": {"system": "recombinant hPRMT1", "settings": "read-out: PRMT1 IC50; reported value using recombinant hPRMT1 and GST-Npl3 as substrate; cited from earlier work"}, "[11]": {"system": "H3R17 methylation in 293T cells", "assay": "Cellular H3R17 methylation immunoblot in 293T cells", "type": "cell-based", "settings": "293T cells over treatment period (data not shown)", "summary_of_the_method": "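293T cells grown in DMEM were treated for 24 hrs with DMSO vehicle, test compound (100μM or 300μM) or Adox (20μM). Histone extracts were immunoblotted with anti-histone 3 dimethylarginine 17 antibody. Methylation was quantified relative to vehicle-treated samples. Toxicity was followed over the treatment period. Three independent experiments.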"}, "[12]": {"assay": "Viability of T helper cells", "type": "cell-based", "settings": "Balb/c, mouse, primary T helper cells"}, "[13]": {"system": "T helper cells", "assay": "Viability of T helper cells", "type": "cell-based", "settings": "T helper cells, 100 μM"}, "[14]": {"system": "T helper cells", "assay": "T helper cell proliferation", "type": "cell-based, mice", "settings": "anti-CD3 stimulated T helper cells, MTS assay"}, "[15]": {"target": "PRMT1 (Rattus norvegicus, UniProt Q63009)", "sequence (Q63009 whole entry)": "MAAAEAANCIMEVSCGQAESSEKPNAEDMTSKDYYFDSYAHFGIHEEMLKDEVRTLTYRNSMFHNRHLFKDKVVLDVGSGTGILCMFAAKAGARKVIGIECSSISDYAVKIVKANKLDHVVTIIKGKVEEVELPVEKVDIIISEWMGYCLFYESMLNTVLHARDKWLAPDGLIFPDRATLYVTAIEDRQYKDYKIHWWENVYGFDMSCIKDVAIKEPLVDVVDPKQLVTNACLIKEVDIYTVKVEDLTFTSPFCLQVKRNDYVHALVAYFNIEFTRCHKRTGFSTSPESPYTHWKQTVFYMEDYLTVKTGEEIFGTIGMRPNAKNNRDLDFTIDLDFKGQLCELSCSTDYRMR", "assay": "UV crosslinking of [3H]SAM to GST-PRMT1", "type": "binding", "settings": "100μM inhibitor, 20μM [3H]SAM"}},
  "data": [
    {"smiles": "O=C(Nc1ccc2c(O)cc(S(=O)(=O)O)cc2c1)Nc1ccc2c(O)cc(S(=O)(=O)O)cc2c1", "note": "[AMI-1]", "values": [
      {"measurement": "IC50", "setting": "[1]", "result": "170 ± 10.7", "unit": "µM"},
      {"measurement": "inhibition of GST-GAR methylation by PRMT6", "setting": "[2]", "result": "less effective"},
      {"measurement": "inhibition of GST-GAR methylation by PRMT8", "setting": "[3]", "result": "less effective"},
      {"measurement": "inhibition of PRMT5 activity", "setting": "[4]", "result": "ineffective"},
      {"measurement": "effect on HA-PRMT1/FLAG-PRMT1 interaction (oligomerization)", "setting": "[5]", "result": "did not interfere with the interaction"},
      {"measurement": "reduction of Th1 IFNγ production", "setting": "[6]; anti-CD3 stimulated Th1 cells, ELISA", "result": "less than 40%"},
      {"measurement": "reduction of Th2 IL-4 levels", "setting": "[7]; anti-CD3 stimulated Th2 cells, ELISA", "result": "less than 40%"},
      {"measurement": "effect on IL-4 promoter reporter activity", "setting": "[8]", "result": "decreased promoter activity"},
      {"measurement": "effect on PRMT1/NIP45 association", "setting": "[9]", "result": "interfered with the NIP45 and PRMT1 interaction"},
      {"measurement": "IC50", "setting": "[10]", "result": 8.8, "unit": "µM"}
    ]},
    {"smiles": "Nc1ncnc2c1ncn2C(C=O)OC(C=O)CO", "note": "(centres unmarked) [Adox, adenosine dialdehyde]", "values": [
      {"measurement": "cellular toxicity", "setting": "[11]", "result": "no cellular toxicity"},
      {"measurement": "effect on IL-4 promoter reporter activity", "setting": "[8]", "result": "greatly diminished"},
      {"measurement": "effect on PRMT1/NIP45 association", "setting": "[9]", "result": "reduced the association"}
    ]},
    {"smiles": "CSC[C@H]1O[C@@H](n2cnc3c(N)ncnc32)[C@H](O)[C@@H]1O", "note": "[MTA, methylthioadenosine]", "values": [
      {"measurement": "effect on IFNγ production", "setting": "[6]; Th1 cells", "result": "diminished"},
      {"measurement": "effect on IL-4 production", "setting": "[7]; Th2 cells", "result": "diminished"},
      {"measurement": "viability at 100 µM", "setting": "[12]", "result": 90.9, "unit": "%"},
      {"measurement": "% apoptotic", "setting": "[13]", "result": 4.9, "unit": "%"},
      {"measurement": "% necrotic", "setting": "[13]", "result": 4.2, "unit": "%"},
      {"measurement": "effect on T helper cell proliferation", "setting": "[14]", "result": "inhibited T cell proliferation"}
    ]},
    {"smiles": "Nc1ncnc2c1ncn2[C@@H]1O[C@H](C[C@@H](N)CC[C@H](N)C(=O)O)[C@@H](O)[C@H]1O", "note": "[sinefungin]", "values": [
      {"measurement": "competition for SAM binding to PRMT1", "setting": "[15]", "result": "competitive with SAM for binding"}
    ]}
  ]
}
